ChEMBL document CHEMBL2311378, “Synthesis and biological activity against Trypanosoma cruzi of substituted 1,4-naphthoquinones” (Eur J Med Chem, 2013)

How the values were obtained:
[1] = system: Trypanosoma cruzi; assay: Antitrypanosomal activity against Trypanosoma cruzi Y bloodstream trypomastigotes isolated from infected Swiss mouse blood assessed as lysis level at 8.0 uM after 24 hrs; format: functional
[2] = system: Trypanosoma cruzi; assay: Antitrypanosomal activity against Trypanosoma cruzi Y bloodstream trypomastigotes isolated from infected Swiss mouse blood assessed as lysis level at 32.0 uM after 24 hrs; format: functional
[3] = system: Trypanosoma cruzi; assay: Antitrypanosomal activity against Trypanosoma cruzi Y bloodstream trypomastigotes isolated from infected Swiss mouse blood assessed as lysis level after 24 hrs; format: functional, organism-based
Summary of the method: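 Infected mouse blood diluted with healthy mouse blood to 10⁶ trypomastigotes ml⁻¹. Compounds dissolved in DMSO, added to the blood, and incubated at 4 °C for 24 h. Remaining trypomastigotes were counted. Run in triplicate alongside DMSO and crystal violet controls. IC50 is the concentration lysing 50% of parasites.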

[4] = system: Trypanosoma cruzi; assay: Antitrypanosomal activity against Trypanosoma cruzi Y bloodstream trypomastigotes isolated from infected Swiss mouse blood assessed as lysis level at 0.5 uM after 24 hrs; format: functional
[5] = system: Trypanosoma cruzi; assay: Antitrypanosomal activity against Trypanosoma cruzi Y bloodstream trypomastigotes isolated from infected Swiss mouse blood assessed as lysis level at 2.0 uM after 24 hrs; format: functional

Structure (SMILES)	IC50 [3] [µM]	Activity [1] [%]	Activity [2] [%]	Activity [4] [%]	Activity [5] [%]
COc1ccc(C(CC(=O)O)C2=CC(=O)c3ccccc3C2=O)cc1 (racemic)	48.5	14.1	38.7	0	10.5
CCCCC/C=C/C/C=C/CCCCCCCC1=CC(=O)c2ccccc2C1=O	26.4	30.9	49.2	0	7.8
O=C1C(CCCCc2ccccc2)=C(CCCCc2ccccc2)C(=O)c2ccccc21	25.1	35.1	44	3	21.5
CCCCCCCC1=C(CCCCCCC)C(=O)c2ccccc2C1=O	124	10.6	18.3	8.1	8.9
O=C1C=C(O)C(=O)c2ccccc21 [LAWSONE]	> 2500				

Continued, in another order:

IC50 [3] [µM]	Structure (SMILES)	Activity [1] [%]	Activity [2] [%]	Activity [4] [%]	Activity [5] [%]
17.4	COc1ccc(C(CC(=O)O)C2=C(C)C(=O)c3ccccc3C2=O)cc1 (racemic)	34	55	12	24.6
31	CN(C)c1ccc(C(=C2C=CC(=[N+](C)C)C=C2)c2ccc(N(C)C)cc2)cc1 [GENTIAN VIOLET]				
7.8	CCCCC/C=C\C/C=C/CCCCCCCC1=C(O)C(=O)c2ccccc2C1=O	42.9	50.8	44.5	47.6
8.1	CCCCCCCC/C=C/CCCCCCCC1=CC(=O)c2ccccc2C1=O	46.1	49.2	37.2	45.5
10.6	CCCCCCCC/C=C/CCCCCCCC1=C(O)C(=O)c2ccccc2C1=O	51.3	57.6	13.1	22.5
32.6	CCCCCCCC/C=C/CCCCCCCC1=C(C)C(=O)c2ccccc2C1=O	35.1	34	27.2	25.1
16.9	CCCCC/C=C/C/C=C/CCCCCCCC1=C(C)C(=O)c2ccccc2C1=O	47.1	44.5	15.2	25.6
